pEC50: −log10 of the molar value.
Assays:
[1] = Prodrug conversion in Beagle dog liver assessed as nucleotide triphosphate level at 5 mg/kg, po administered as single dose measured after 4 hrs by LC-MS/MS analysis; format: ADME, organism-based, Canis lupus familiaris; conditions: in vivo
[2] = Unbound drug level in human plasma; format: ADME, cell-free
[3] = Cytotoxicity against human HuH7 cells assessed as reduction in cell viability; format: cell-based, Huh-7; conditions: read-out: TD50 (the source's name)
Hepatitis C virus [4] = assay: Antiviral activity against HCV genotype 1b Con1 expressing wild type NS5B infected in human HuH7 replicon cells assessed as inhibition of viral replication after 4 days by luciferase reporter gene based assay; format: functional, organism-based, Hepacivirus hominis; conditions: subtype 1b Con1, Huh-7, 96 h
Hepatitis C virus [5] = assay: Antiviral activity against HCV genotype 6a expressing wild type NS5B infected in human HuH7 replicon cells assessed as inhibition of viral replication after 4 days by luciferase reporter gene based assay; format: functional, organism-based, Hepacivirus hominis; conditions: subtype 6a, Huh-7, 96 h
[6] = Prodrug conversion in human primary hepatocytes assessed as nucleotide triphosphate level at 100 uM incubated for 4 hrs followed by compound wash-out for 20 hrs and measured following 4 hrs incubation period by LC-MS/MS analysis; format: ADME, cell-based, Hepatocyte
Summary of the method: (§1)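 Cryopreserved primary human hepatocytes plated ~55,000 viable cells/well on collagen, medium changed after 4–6 h to Williams E maintenance medium with Geltrex 0.35 mg/mL, overnight at 37 °C; prodrug 100 µM for 4 h, then washed; second plate held a further 20 h drug-free; cells washed with ice-cold HBSS, triphosphate measured by LC-MS/MS at 4 or 24 h.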

[7] = Intrinsic clearance in dog hepatocytes; format: ADME, cell-based, Canis lupus familiaris, Hepatocyte; conditions: read-out: CLH (converted)
[8] = Prodrug conversion in Beagle dog liver assessed as nucleotide triphosphate level at 5 mg/kg, po co-dosed with 5 mg/kg sofosbuvir measured after 24 hrs by LC-MS/MS analysis; format: ADME, organism-based, Canis lupus familiaris; conditions: in vivo
Summary of the method: (§2)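 Beagle dogs (3 per time point) given single oral prodrug 5 mg/kg in EtOH:PEG-400:Phosal 53 MCT (10:30:60, w/w), cassette-dosed with sofosbuvir 5 mg/kg as internal standard; liver biopsies at 4 or 24 h, flash frozen, triphosphate measured by LC-MS/MS.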

Hepatitis C virus [9] = assay: Antiviral activity against HCV genotype 3a expressing NS5B S282T mutant infected in human HuH7 replicon cells assessed as inhibition of viral replication after 4 days by luciferase reporter gene based assay; format: functional, organism-based, Hepacivirus hominis; conditions: subtype 3a, Huh-7, 96 h
Hepatitis C virus [10] = assay: Antiviral activity against HCV genotype 2a expressing NS5B S282T mutant infected in human HuH7 replicon cells assessed as inhibition of viral replication after 4 days by luciferase reporter gene based assay; format: functional, organism-based, Hepacivirus hominis; conditions: subtype 2a, Huh-7, 96 h
Hepatitis C virus [11] = assay: Antiviral activity against HCV genotype 1a H77 infected in human HuH7 replicon cells assessed as inhibition of viral replication after 3 days by luciferase reporter gene assay; format: functional, organism-based, Hepacivirus hominis; conditions: subtype 1a H77, Huh-7, 72 h
Summary of the method: (§3)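 Stable subgenomic replicon cell lines (genotype 1a-H77 or 1b-Con1) carrying a luciferase reporter; compounds added in DMEM with 5% FBS, cells incubated 3 days with or without compound, then lysed and luciferase activity read; EC50 from nonlinear regression fit to 4-parameter logistic equation.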

Hepatitis C virus [12] = assay: Antiviral activity against HCV genotype 3a expressing wild type NS5B infected in human HuH7 replicon cells assessed as inhibition of viral replication after 4 days by luciferase reporter gene based assay; format: functional, organism-based, Hepacivirus hominis; conditions: subtype 3a, Huh-7, 96 h
Hepatitis C virus [13] = assay: Antiviral activity against HCV genotype 1b Con1 infected in human HuH7 replicon cells assessed as inhibition of viral replication after 3 days by luciferase reporter gene assay; format: functional, organism-based, Hepacivirus hominis; conditions: subtype 1b Con1, Huh-7, 72 h; summary of the method: as §3
[14] = Prodrug conversion in Beagle dog liver assessed as nucleotide triphosphate level at 5 mg/kg, po co-dosed with 5 mg/kg sofosbuvir measured after 4 hrs by LC-MS/MS analysis; format: ADME, organism-based, Canis lupus familiaris; conditions: in vivo; summary of the method: as §2
[15] = Prodrug conversion in Beagle dog liver assessed as nucleotide triphosphate level at 5 mg/kg, po administered as single dose measured after 24 hrs by LC-MS/MS analysis; format: ADME, organism-based, Canis lupus familiaris; conditions: in vivo
Hepatitis C virus [16] = assay: Antiviral activity against HCV genotype 2a expressing wild type NS5B infected in human HuH7 replicon cells assessed as inhibition of viral replication after 4 days by luciferase reporter gene based assay; format: functional, organism-based, Hepacivirus hominis; conditions: subtype 2a, Huh-7, 96 h
[17] = Unbound drug level in dog plasma; format: ADME, cell-free, Canis lupus familiaris
[18] = Prodrug conversion in human primary hepatocytes assessed as nucleotide triphosphate level at 100 uM incubated for 4 hrs and followed by compound washout for 20 hrs and measured following 24 hrs incubation period by LC-MS/MS analysis; format: ADME, cell-based, Hepatocyte; summary of the method: as §1
Hepatitis C virus [19] = assay: Antiviral activity against HCV genotype 4a expressing wild type NS5B infected in human HuH7 replicon cells assessed as inhibition of viral replication after 4 days by luciferase reporter gene based assay; format: functional, organism-based, Hepacivirus hominis; conditions: subtype 4a, Huh-7, 96 h
Hepatitis C virus [20] = assay: Antiviral activity against HCV genotype 1b Con1 expressing NS5B S282T mutant infected in human HuH7 replicon cells assessed as inhibition of viral replication after 4 days by luciferase reporter gene based assay; format: functional, organism-based, Hepacivirus hominis; conditions: subtype 1b Con1, Huh-7, 96 h
Hepatitis C virus [21] = assay: Potency index, ratio of sofosbuvir EC50 to compound EC50 for HCV genotype 1b Con1 infected in human HuH7 replicon cells assessed as inhibition of viral replication after 3 days by luciferase reporter gene assay; format: functional, Hepacivirus hominis, subtype 1b Con1, Huh-7
Summary of the method: (§4)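 Stable subgenomic luciferase-reporter replicon Huh-7 lines, genotype 1a-H77 or 1b-Con1. Test compound and sofosbuvir comparator each run in DMEM with 5% FBS for 3 days. Cells lysed and luciferase activity read. EC50 obtained by nonlinear regression to a 4-parameter logistic equation. Index is sofosbuvir EC50 divided by compound EC50, both from this assay.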

Hepatitis C virus [22] = assay: Potency index, ratio of sofosbuvir EC50 to compound EC50 for HCV genotype 1a H77 infected in human HuH7 replicon cells assessed as inhibition of viral replication after 3 days by luciferase reporter gene assay; format: functional, Hepacivirus hominis, subtype 1a H77, Huh-7; summary of the method: as §4
[23] = Prodrug conversion in Beagle dog liver assessed as nucleotide triphosphate level at 5 mg/kg, po qd for 4 days co-dosed with 5 mg/kg sofosbuvir and measured at 24 hrs post-last dose by LC-MS/MS analysis; format: ADME, organism-based, Canis lupus familiaris; conditions: in vivo
Summary of the method: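 Beagle dogs (3 per time point) dosed orally once daily for 4 days with prodrug (1 or 5 mg/kg) in EtOH:PEG-400:Phosal 53 MCT (10:30:60, w/w) together with sofosbuvir 5 mg/kg; liver biopsy 24 h after final dose, flash frozen, triphosphate by LC-MS/MS.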

[24] = Aqueous solubility of compound in pH 7.4 phosphate buffer; format: physicochemical
[25] = Distribution coefficient, logD of compound by HT-LCMS analysis; format: physicochemical; conditions: octanol/water
[26] = Prodrug conversion in Beagle dog liver assessed as nucleotide triphosphate level at 5 mg/kg, po qd for 4 days and measured at 24 hrs post-last dose by LC-MS/MS analysis; format: ADME, organism-based, Canis lupus familiaris; conditions: in vivo
[27] = Intrinsic clearance in human hepatocytes; format: ADME, cell-based, Hepatocyte; conditions: read-out: CLH (converted)
[28] = Stability in human plasma assessed as parent compound remaining after 4 hrs; format: ADME, cell-free; conditions: read-out: Stability
Summary of the method: (§5)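 Prodrug incubated 4 h at 37 °C in dog or human plasma; result given as percent parent remaining.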

[29] = Stability in dog plasma assessed as parent compound remaining after 4 hrs; format: ADME, cell-free, Canis lupus familiaris; conditions: read-out: Stability; summary of the method: as §5
Hepatitis C virus [30] = assay: Antiviral activity against HCV genotype 1b Con1 over expressing CES1 infected in human HuH7 replicon cells assessed as inhibition of viral replication after 3 days by luciferase reporter gene assay; format: functional, organism-based, Hepacivirus hominis; conditions: subtype 1b Con1, Huh-7, 72 h
[31] = Prodrug conversion in human primary hepatocytes assessed as increase in nucleotide triphosphate level at 100 uM incubated for 4 hrs followed by compound wash-out for 20 hrs and measured following 4 hrs incubation period by LC-MS/MS analysis relative to sofosbuvir; format: ADME, cell-based, Hepatocyte

| Structure (SMILES) | Drug metabolism [1] [µM] | fraction unbound [2] | CC50 [3] [nM] | pEC50 (Hepatitis C virus [4]) | pEC50 (Hepatitis C virus [5]) | Drug metabolism [6] [µM] | CLint scaled [7] [mL/min/kg] | Drug metabolism [8] [µM] | pEC50 (Hepatitis C virus [9]) | pEC50 (Hepatitis C virus [10]) | pEC50 (Hepatitis C virus [11]) | pEC50 (Hepatitis C virus [12]) | pEC50 (Hepatitis C virus [13]) | Drug metabolism [14] [µM] | Drug metabolism [15] [µM] | fraction unbound [17] | Drug metabolism [18] [µM] | solubility [24] [µM] | remaining at 4 h [28] [%] | remaining at 4 h [29] [%] | also measured |
| --- | --- | --- | --- | --- | --- | --- | --- | --- | --- | --- | --- | --- | --- | --- | --- | --- | --- | --- | --- | --- | --- |
| CC(C)OC(=O)[C@H](C)N[P@](=O)(OC[C@H]1O[C@@H](n2ccc(=O)[nH]c2=O)[C@](Cl)(Br)[C@@H]1O)Oc1ccccc1 | 0.088 | 0.113 | 80000 | 7.52 | 7.64 | 110 | 113 | 1.02 | 6.85 | 6.58 | 6.94 | 7.50 | 6.83 | 1.59 | 0.049 | 0.213 | 22 | – | – | – | pEC50 (Hepatitis C virus [16]): 6.73; pEC50 (Hepatitis C virus [19]): 7.52; pEC50 (Hepatitis C virus [20]): 6.79 |
| CC(C)OC(=O)[C@H](C)N[P@](=O)(OC[C@H]1O[C@@H](n2ccc(=O)[nH]c2=O)C(Cl)(Cl)[C@@H]1O)Oc1ccccc1 | – | – | > 100000 | – | – | – | – | – | – | – | 7.37 | – | 7.32 | – | – | – | – | – | – | – | Ratio EC50 (Hepatitis C virus [21]): 3 - 4; Ratio EC50 (Hepatitis C virus [22]): 3 - 4 |
| CC(C)OC(=O)[C@H](C)N[P@](=O)(OC[C@H]1O[C@@H](n2ccc(=O)[nH]c2=O)[C@@](F)(Cl)[C@@H]1O)Oc1ccccc1 | – | – | 11000 | – | – | – | – | – | – | – | 7.28 | – | 7.21 | – | – | – | – | – | – | – | Ratio EC50 (Hepatitis C virus [21]): 3 - 4; Ratio EC50 (Hepatitis C virus [22]): 3 - 4 |
| CCOC(=O)C(C)(C)N[P@@](=O)(OC[C@H]1O[C@@H](n2ccc(=O)[nH]c2=O)[C@](Cl)(Br)[C@@H]1O)Oc1ccccc1 | 7.21 | 0.31 | – | – | – | – | 98.3 | 4.03 | – | – | 5.57 | – | 5.59 | 5.35 | 2.64 | 0.187 | – | > 200 | 92 | 100 | Drug metabolism [23]: 6.05 µM; logD [25]: 3.07; Drug metabolism [26]: 1.43 µM; CLint scaled [27]: 155 mL/min/kg |
| CCOC(=O)C(C)(C)N[P@](=O)(OC[C@H]1O[C@@H](n2ccc(=O)[nH]c2=O)[C@](Cl)(Br)[C@@H]1O)Oc1ccccc1 | 8.83 | 0.24 | – | – | – | 2818 | 200 | 5.44 | – | – | 6.19 | – | 6.02 | 15.03 | 2.1 | 0.133 | 203 | > 200 | 100 | 86 | Drug metabolism [23]: 11.1 µM; pEC50 (Hepatitis C virus [30]): 6.81; logD [25]: 3.11; Drug metabolism [26]: 2.89 µM; CLint scaled [27]: 268 mL/min/kg; fold change (FC) [31]: 30 to 40 |
| CC(C)OC(=O)[C@H](C)N[P@](=O)(OC[C@H]1O[C@@H](n2ccc(=O)[nH]c2=O)[C@@](F)(Br)[C@@H]1O)Oc1ccccc1 | 11.5 | 0.43 | > 100000 | 7.82 | 7.84 | 192 | – | 8.87 | 7.12 | 6.51 | 7.25 | 7.90 | 7.02 to 7.06 | 7.39 | 6.61 | 0.367 | 91 | > 200 | 100 | 86 | pEC50 (Hepatitis C virus [30]): 7.25; logD [25]: 3.07; Ratio EC50 (Hepatitis C virus [21]): 2 - 3; CLint scaled [27]: 257 mL/min/kg; Ratio EC50 (Hepatitis C virus [22]): 2 - 3; pEC50 (Hepatitis C virus [16]): 6.72; pEC50 (Hepatitis C virus [19]): 7.59; pEC50 (Hepatitis C virus [20]): 6.87 |
| CC(C)OC(=O)[C@H](C)N[P@](=O)(OC[C@H]1O[C@@H](n2ccc(=O)[nH]c2=O)[C@](C)(F)[C@@H]1O)Oc1ccccc1 [SOFOSBUVIR] | – | – | > 100000 | 7.21 | 7.06 | 97 | 40 | – | 6.48 | 6.00 | 6.77 to 6.81 | 7.12 | 6.64 to 6.73 | – | – | 0.323 | 122 | > 200 | 96 | 93 | Fu [2]: 0.563; pEC50 (Hepatitis C virus [30]): 7.28; pEC50 (Hepatitis C virus [16]): 6.17; pEC50 (Hepatitis C virus [19]): 7.11; pEC50 (Hepatitis C virus [20]): 6.20 |

— ChEMBL document CHEMBL4609978, “Synthesis and evaluation of 2'-dihalo ribonucleotide prodrugs with activity against hepatitis C virus” (Bioorg Med Chem, 2020)
